Assay [1] deals with T1, Tubulin (Homo sapiens) (UniProt P68371+Q9H4B7+P0DPH7+P68366+Q13509+Q71U36+P04350+Q3ZCM7+P07437+P68363+Q9BQE3+Q6PEY2+Q13885+Q9BVA1+Q9BUF5). Description: Induction of microtubule depolymerization in human MCF7 cells assessed as induction of cell rounding at 100 nM for 5 hrs by immunofluorescence staining based confocal microscopic analysis. Summed up:
(§1)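 MCF-7 cells were seeded at 1 × 10^5 cells/mL on chamber slides and treated at 0.01, 0.05 and 0.1 µM. Controls were vehicle (1% v/v ethanol), CA-4 (0.01 µM) and paclitaxel (1 µM). Cells were fixed and stained with anti-α-tubulin-FITC (DM1A) and Alexa Fluor 488, then counterstained with DAPI. Imaging was by confocal microscopy over three separate experiments.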

Assay [2] deals with MCF7. The assay is described as follows: Induction of apoptosis in human MCF7 cells assessed as downregulation of Mcl-1 expression level measured after 48 hrs by Western blot analysis. It is filed as functional, cell-based. The conditions noted are these: dose 0.05-0.5 µM. Summed up:
(§2)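 MCF-7 cells (1 × 10^5 per flask) were treated at 0.05, 0.1 and 0.5 µM for 48 and 72 h; vehicle was 0.1% v/v ethanol. Lysis was in RIPA buffer with protease and phosphatase inhibitors. Equal protein (BCA) was run on 12% SDS-PAGE and blotted for Mcl-1, Bcl-2 and survivin, with GAPDH as loading control and ECL detection. Three independent experiments.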

The species named for assay [3] is Bos taurus. The assay is described as follows: Inhibition of bovine brain tubulin polymerization at 10 uM measured at 30 sec interval for 30 mins in presence of GTP by turbidimetry-based spectrophotometric method.
The test system of assay [4] is HT-29. The assay is described as follows: Antiangiogenic activity in human HT29 cells assessed as reduction in IL-1beta secretion at 5 uM after 24 hrs by ELISA. Type of assay: functional, cell-based. Summed up: (§3)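 HT-29 cells at 5 x 10^4 per well, cultured 24 h and then exposed to 5 µM compound. Conditioned medium collected on ice and stored at -80 °C. Cytokines and angiogenic, vascular-injury and chemokine factors measured by multiplex panels with overnight supernatant incubation (Angiogenesis Panel 1 and Vascular Injury Panel 2 same day). Medium undiluted except 1:4 for Vascular Injury Panel 2. Secretion normalised to lysate protein by BCA.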

For assay [5], the system named is HT-29. Description: Cell cycle arrest in human HT-29 cells assessed as accumulation at sub-G1 phase at 1 uM measured after 48 hrs by PI staining based flow cytometry analysis (reference value: 2.5 %). It is filed as functional. In outline:
(§4)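 Cells (1 × 10^5/well) were treated at 1 µM for 24, 48 and 72 h; vehicle was 0.1% v/v ethanol. Cells were trypsinised, fixed in ice-cold 70% ethanol overnight at −20 °C, then stained with PI (50 µg/mL) plus DNase-free RNase A (50 µg/mL) at 37 °C for 30 min. DNA content of 10,000 cells per group was read by flow cytometry at 488 nm.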

Assay [6] deals with HT-29. Description: Antiangiogenic activity in human HT29 cells assessed as reduction in IL-1alpha secretion at 5 uM after 24 hrs by ELISA. Type of assay: functional, cell-based. Summed up: as §3
Assay [7] relates to HT-29. Description: Induction of apoptosis in human HT29 cells assessed as cell apoptosis at 1 uM after 72 hrs by Annexin V-FITC and propidium iodide staining based flow cytometry. Type of assay: functional. Summed up: (§5)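 HT-29 cells were treated at 1 µM for 24, 48 and 72 h against an untreated control. Cells were stained with Annexin V in binding buffer (HEPES pH 7.4, NaCl, CaCl2) for 30 min on ice in the dark, washed, resuspended in PI-containing buffer and read at once by flow cytometry. Quadrants: early apoptotic, late apoptotic, necrotic (Annexin V−/PI+).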

The subject of assay [8] is HT-29. The assay is described as follows: Cell cycle arrest in human HT-29 cells assessed as accumulation at G2/M phase at 1 uM measured after 24 hrs by PI staining based flow cytometry analysis (reference value: 11 %). Type of assay: functional. In outline:
as §4

In assay [9] the test system is MCF7. Description: Induction of apoptosis in human MCF7 cells assessed as total apoptotic cells at 0.01 uM after 48 hrs by Annexin V-FITC and propidium iodide staining based flow cytometry (reference value: 10 %). It is filed as functional. Summed up:
(§6)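 MCF-7 cells were seeded at 1 × 10^5 cells/mL and treated for 48 h at 0.01, 0.1 and 1 µM; vehicle was 0.1% v/v ethanol. Annexin V staining was done on ice in the dark for 30 min in HEPES/NaCl/CaCl2 binding buffer, followed by PI. Flow cytometry scored early apoptotic (Annexin V+/PI−) and late apoptotic (Annexin V+/PI+) cells; total apoptotic is Annexin V-positive cells.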

In assay [10] the test system is HT-29. Description: Induction of apoptosis in human HT29 cells assessed as necrotic cells at 1 uM after 24 hrs by Annexin V-FITC and propidium iodide staining based flow cytometry (reference value: 3 %). It is filed as functional. In outline:
as §5

Assay [11] concerns MCF7. The assay is described as follows: Cell cycle arrest in human MCF7 cells assessed as accumulation at sub-G1 phase at 1 uM measured after 72 hrs by PI staining based flow cytometry analysis. It is filed as functional. In outline: as §4
Assay [12] relates to HT-29. The assay is described as follows: Induction of apoptosis in human HT29 cells assessed as necrotic cells at 1 uM after 72 hrs by Annexin V-FITC and propidium iodide staining based flow cytometry (reference value: 3 %). Type of assay: functional. Summed up: as §5
For assay [13], the system named is MCF7. Description: Induction of apoptosis in human MCF7 cells assessed as downregulation of Mcl-1 expression level measured after 72 hrs by Western blot analysis. Type of assay: functional, cell-based. As to conditions: dose 0.05-0.5 µM. Summed up: as §2
Assay [14] deals with HT-29. Description: Antiangiogenic activity in human HT29 cells assessed as reduction in VEGF secretion at 5 uM after 24 hrs by ELISA. It is filed as functional, cell-based. Summed up:
as §3

Assay [15] relates to MCF7. Description: Cell cycle arrest in human MCF7 cells assessed as accumulation at G2/M phase at 1 uM by PI staining based flow cytometry analysis. It is filed as functional. The conditions noted are these: TDE = time-dependent effect. Summed up:
as §4

Assay [16] deals with T1, Tubulin (Homo sapiens). Description: Induction of microtubule depolymerization in human MCF7 cells assessed as induction of spindle formation at 10 to 50 nM for 5 hrs by immunofluorescence staining based confocal microscopic analysis. It is filed as cell-based. The conditions noted are these: dose 10-50 nM. In outline:
as §1

The test system of assay [17] is MCF7. Description: Cell cycle arrest in human MCF7 cells assessed as accumulation at G2/M phase at 1 uM measured after 24 hrs by PI staining based flow cytometry analysis (reference value: 24 %). Type of assay: functional. Summed up:
as §4

The subject of assay [18] is MCF7. The assay is described as follows: Induction of apoptosis in human MCF7 cells assessed as total apoptotic cells at 0.1 uM after 48 hrs by Annexin V-FITC and propidium iodide staining based flow cytometry (reference value: 10 %). Type of assay: functional. In outline: as §6
Assay [19] has as its system HEK-293T. Description: Antiproliferative activity against human HEK293T cells assessed as reduction in cell viability after 72 hrs by alamar blue assay. Type of assay: cell-based. Summed up:
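Cells seeded at 5 x 10^3/well (MCF-7) or 1 x 10^4/well (HT-29, HEK-293T) and treated after 24 h with serial dilutions (0.001-100 µM) in 1% v/v ethanol vehicle. Alamar Blue 10% v/v added at 72 h, then 3-5 h at 37 °C in the dark; fluorescence ex 530/em 590 nm. Viability relative to vehicle; IC50 from dose-response curves; mean of three experiments in triplicate.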

The test system of assay [20] is MCF7. Description: Induction of apoptosis in human MCF7 cells assessed as downregulation of Bcl-2 expression level measured after 48 hrs by Western blot analysis. Type of assay: functional, cell-based. As to conditions: dose 0.05-0.5 µM. Summed up:
as §2

Assay [21] relates to HT-29. The assay is described as follows: Cell cycle arrest in human HT-29 cells assessed as accumulation at G2/M phase at 1 uM measured after 72 hrs by PI staining based flow cytometry analysis (reference value: 11 %). It is filed as functional. In outline: as §4

Calls of active or inactive are those of the source. The rule behind the calls is not given here. Some results are limits rather than exact numbers.

With `COc1ccc([C@H]2[C@H](O)C(=O)N2c2cc(OC)c(OC)c(OC)c2)cc1F`, the result in assay [1] and in [16] was Active. The Activity entry in assay [2] was “Dose-dependent effect”; in [5], 11%; in [7] it was 2%; in assay [8] it was 52%; in assay [9], 13%; in [10], 8%. The Activity in assay [11] is 15%; in assay [12], 22%; in assay [13], “Dose-dependent effect”; in [15] it was “Tde”; in assay [17], 66%; in [18], 20%. In addition, the figures for the Activity result in assay [20] and in [21] were “Dose-dependent effect” and 64%, respectively. The inhibition result in assay [3] is “Active”. Further, the result in assay [4], in assay [6] and in assay [14] was inactive. Further, the IC50 in assay [19] was greater than 50 µM.

The values above are taken from ChEMBL document CHEMBL4680165, “β-Lactams with antiproliferative and antiapoptotic activity in breast and chemoresistant colon cancer cells” (Eur J Med Chem, 2020).
